MsrA inhibitor: inhibitors of bovine MsrA. purified bovine MsrA, absorbance read-out. inhibition, % at 15.5 µM. hit rate 0.75% among 360,000
proCasp3 act: procaspase-3 (human) activation; activation, % at 8.5 µM; recombinant procaspase-3 D3A, Ac-DEVD-pNA absorbance 405 nm; hit rate 0.11% among 330,000; AID 463141; P42574;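 active = activation above the mean of all tested compounds plus 3 SD, cut at about 21% in these data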
Target sequence (P42574 whole entry D9A/D28A/D175A): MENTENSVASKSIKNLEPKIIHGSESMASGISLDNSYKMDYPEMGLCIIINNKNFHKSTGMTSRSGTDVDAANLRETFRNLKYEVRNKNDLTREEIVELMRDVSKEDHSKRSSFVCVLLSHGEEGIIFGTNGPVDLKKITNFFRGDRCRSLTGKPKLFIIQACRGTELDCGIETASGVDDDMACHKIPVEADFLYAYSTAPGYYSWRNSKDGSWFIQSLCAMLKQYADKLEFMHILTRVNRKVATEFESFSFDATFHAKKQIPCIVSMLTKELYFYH
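Test system: Procaspase-3 D3A mutant; medium: Zinc-free HEPES/NaCl buffer with 0.01% Triton X-100 at pH 7.4; reagent: DEVD-pNA substrate; doses: one concentration, 8.5 µM nominal, 0.8% DMSO; times: 1 h preincubation plus 2 h reaction at 25 °C; signal: Epi-absorbance at 405 nm of released p-nitroaniline, 0 and 120 min; replicates: singlicate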
bovine MsrA act: activators of bovine methionine sulfoxide reductase A; purified bovine MsrA, absorbance read-out; activation, % at 10.6 µM; hit rate 0.3% among 360,000; in the data active = activation above about 7.5%
TbMetRS inhib: Trypanosoma brucei MetRS inhibition; purified T. brucei MetRS, ATP depletion, Kinase-Glo luminescence; inhibition, % at 11.9 µM; hit rate 0.4% among 360,000;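 active = inhibition above a per-plate cutoff of the control wells' mean inhibition plus 3 SD, cut at about 5.5% in these data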
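Material: parasite MetRS enzyme / Replication: singlicate, one well per compound / Signal: luminescence of leftover ATP / Schedule: 2 h aminoacylation at 25 °C after 15 min preincubation / Medium: HEPES-MgCl2-KCl buffer plus DTT, spermine, BSA, pyrophosphatase / Doses: 11.9 µM single point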
proCasp7 act: counter-screen: procaspase-7 (human) activation | recombinant procaspase-7, Ac-DEVD-pNA absorbance 405 nm; D23A/D198A/D206A triple mutant, cannot self-cleave; scale: DMSO 0, 5 µM enzyme 100 | activation, % at 8.5 µM | hit rate 0.093% among 330,000;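 active = percent activation above the screen-wide mean plus 3 SD, cut at about 25% in these data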
Target sequence (P55210 whole entry D23A/D198A/D206A): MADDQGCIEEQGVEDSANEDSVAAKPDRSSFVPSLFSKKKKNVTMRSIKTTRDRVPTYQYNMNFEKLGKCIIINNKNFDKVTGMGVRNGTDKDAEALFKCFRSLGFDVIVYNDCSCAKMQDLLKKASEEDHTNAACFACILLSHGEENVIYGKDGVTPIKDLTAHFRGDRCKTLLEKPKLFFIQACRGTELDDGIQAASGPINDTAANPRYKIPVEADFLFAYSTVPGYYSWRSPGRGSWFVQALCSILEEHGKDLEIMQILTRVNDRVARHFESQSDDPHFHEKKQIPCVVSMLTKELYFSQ
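signal = Epi-absorbance of released pNA at 405 nm, two timepoints | assay system = Uncleavable procaspase-7 mutant enzyme | reagent = Ac-DEVD-pNA substrate, 400 µM as added | times = 1 h enzyme–compound preincubation and 2 h substrate reaction, both 25 °C | benchmarks = low DMSO alone, high DMSO plus 5 µM PC-7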
MsrA conf: confirmation of bovine MsrA inhibitors | shares compounds with MsrA inhibitor | purified bovine MsrA, absorbance read-out | inhibition, % at 15.5 µM | hit rate 41% among 2,300;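 also: coupled to thioredoxin reductase with NADPH and selenocystamine and DMSO as substrate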
Of the large screens only hits and unclear results are named; the others gave an inactive call (follow-up assays come after a bar, where shown). The list is not random: actives were taken first. Their share in the collection is about 1.5%. Rule as the data show it, unless noted: active = inhibition above about 4.5%; inactive = the rest.

C=CCNc1nc(N)c([N+](=O)[O-])c(NCCO)n1	MsrA inhibitor 5.0 | MsrA conf 4.8
COc1ccccc1CCC(=O)Nc1cccc(S(=O)(=O)N2CCOCC2)c1	none
Cc1ccc(S(=O)(=O)NC(CC(=O)n2nc(C)cc2C)c2ccccc2)cc1 (centres undefined)	none
COc1cccc(C2C(C(=O)c3ccco3)=C(O)C(=O)N2CCCN2CCOCC2)c1OC (centres undefined)	MsrA inhibitor 4.7 (no result: proCasp3 act, proCasp7 act) | MsrA conf inactive
Cc1c(C(=O)N/N=C/c2ccc(N3CCOCC3)cc2)nc2ccccn12	MsrA inhibitor 5.7 | MsrA conf 5.8
C/C(=C\C=C\c1ccccc1)C(=O)c1c(C)cc(C)[nH]c1=O	MsrA inhibitor 7.4 | MsrA conf 5.9
Cc1ccc(NC(=O)CSCC(=O)N(C)Cc2ccc(Cl)c(Cl)c2)cc1	none
Cc1cc(C)cc(NC(=O)NCC(O)COc2ccc([N+](=O)[O-])cc2)c1 (centres undefined)	none
COc1cccc(/C=C(\C)C(=O)c2c(C)cc(C)[nH]c2=O)c1OC	none
O=C(Cc1cccs1)N1CCC(c2nc3c(nnn3Cc3ccccc3)c(=O)[nH]2)CC1	none
COCCNC(=O)/C(C#N)=C1\N=C(NC(=O)c2ccco2)c2ccccc21	MsrA inhibitor 4.8 (no result: proCasp3 act, proCasp7 act) | MsrA conf inactive
CCS(=O)(=O)c1c([N+](=O)[O-])ncn1C	none
CC(/C=C/c1ccc2c(c1)OCO2)=N/NC(=O)c1cccnc1	MsrA inhibitor 7.2 | MsrA conf 5.5
Cc1cc(Oc2cccnc2)ccc1NC(=O)Cc1c[nH]c2ccccc12	none (no result: proCasp3 act, bovine MsrA act, TbMetRS inhib, proCasp7 act)
Cn1cnc([N+](=O)[O-])c1S(=O)(=O)Oc1ccc(Cl)cc1	MsrA inhibitor 23 (no result: proCasp3 act, proCasp7 act) | MsrA conf 13
O=C(NCC1CCN(C(=O)C(=O)c2cccs2)CC1)c1ccc2ccccc2c1	none (no result: proCasp3 act, bovine MsrA act, TbMetRS inhib, proCasp7 act)
CCOC(=O)C1=C[C@@H](C(C)(C)C)N(S(=O)(=O)c2ccc([N+](=O)[O-])cc2)[C@H]1c1ccccc1Cl	none (no result: proCasp3 act, bovine MsrA act, TbMetRS inhib, proCasp7 act)
CCCCNC(=O)C[C@H]1C[C@@]2(C(=O)OC)C(=C[C@H](C(C)C)O[C@@H]2C2CC2)N(Cc2ccccc2)C1=O	none (no result: proCasp3 act, bovine MsrA act, TbMetRS inhib, proCasp7 act)
COc1ccc(/C=N/NC(=O)c2c(C)nc3ccccn23)cc1[N+](=O)[O-]	none
CCOc1ccc(S(=O)(=O)N2CCN(C(=S)NC3CC3)CC2)cc1	none
Nc1[nH]c(C(=O)c2ccccc2)c(-c2cccnc2)c1C(=O)c1ccccc1	none (no result: proCasp3 act, bovine MsrA act, TbMetRS inhib, proCasp7 act)
COc1ccc(/C=N/NC(=S)Nc2c(C)n(C)n(-c3ccccc3)c2=O)cc1OC	MsrA inhibitor 5.2 | MsrA conf inactive
COc1ccc(CCN2C(=O)C(O)=C(C(=O)c3ccco3)C2c2cccs2)cc1OC (centres undefined)	MsrA inhibitor 4.7 | MsrA conf inactive
CCCCn1c(N)c(N(CCOC)C(=O)c2ccc(N3CCCC3=O)cc2)c(=O)[nH]c1=O	none
CC1(C(=O)NCCC(F)(F)F)Cc2c(-c3cccc(C(N)=O)c3)ccnc2O1 (centres undefined)	none (no result: proCasp3 act, proCasp7 act)
O=C(/C=C/c1ccccc1)NNC1=NS(=O)(=O)c2ccccc21	MsrA inhibitor 4.8 | MsrA conf 5.5
N#CC1=C(N)Oc2cc(N)ccc2C1c1ccsc1 (centres undefined)	none
Cn1cnc([N+](=O)[O-])c1S(=O)(=O)Oc1cccc2ccccc12	MsrA inhibitor 14 (no result: proCasp3 act, proCasp7 act) | MsrA conf 7.1
C/C(=C\c1ccc(C)o1)C(=O)c1c(C)cc(C)[nH]c1=O	MsrA inhibitor 7.3 | MsrA conf inactive
Cc1ccc(C(=O)CCC(=O)OCC(=O)N(C)c2c(N)n(Cc3ccccc3)c(=O)[nH]c2=O)cc1	none
Cc1c(NC(=S)N/N=C/C=C/c2ccc([N+](=O)[O-])cc2)c(=O)n(-c2ccccc2)n1C	MsrA inhibitor 9.8 | MsrA conf 4.9
CCCCNC(=O)C[C@H]1C[C@@]2(C(=O)OC)C(=C[C@H](C(C)(C)C)O[C@@H]2C)N(CCC2=CCCCC2)C1=O	none (no result: proCasp3 act, bovine MsrA act, TbMetRS inhib, proCasp7 act)
CC(=O)Nc1cc(Cl)c(N=Cc2ccc(O)cc2O)cc1Cl	none
CCOC(=O)c1sc(=S)n(-c2ccccc2Cl)c1SC	none
Cc1c(NC(=S)N/N=C/C=C/c2ccccc2)c(=O)n(-c2ccccc2)n1C	MsrA inhibitor 6.4 | MsrA conf 6.8
Cc1ccc(C(=O)C2=C(O)C(=O)N(CCCN3CCOCC3)C23C(=O)N(C)c2ccccc23)o1 (centres undefined)	MsrA inhibitor 10 | MsrA conf 6.2
O=C(Cn1ccc(C(F)(F)F)n1)N/N=C/c1ccc(N2CCOCC2)cc1	MsrA inhibitor 5.2 | MsrA conf inactive
CCOc1cccc(C=NNc2nc(=O)cc(C(=O)OC)s2)c1O	none (no result: proCasp3 act, bovine MsrA act, TbMetRS inhib, proCasp7 act)
CC1CCCC(NC(=O)COC(=O)c2ccccc2[N+](=O)[O-])C1C (centres undefined)	none
C[C@H](CO)N1C[C@H](C)[C@H](CN(C)Cc2cccc(F)c2)Oc2ncc(C3=CCCC3)cc2C1=O	none (no result: proCasp3 act, bovine MsrA act, TbMetRS inhib, proCasp7 act)
Cc1ccc(C)c(N=Nc2ccc(O)c3ncccc23)c1	none
CN1CCCCC(NC(=O)c2ccc(Cl)cc2Cl)C1=O (centres undefined)	none (no result: proCasp3 act, bovine MsrA act, TbMetRS inhib, proCasp7 act)
CCOC(=O)c1sc(/N=C/c2ccc(O)cc2O)cc1C	MsrA inhibitor 5.3 | MsrA conf inactive
CC(/C=C/c1ccc2c(c1)OCO2)=N/NC(=O)c1ccncc1	MsrA inhibitor 5.6 | MsrA conf 8.6
CC(/C=C/c1ccc2c(c1)OCO2)=N/NC(=O)c1ccc(C)nc1	MsrA inhibitor 5.4 | MsrA conf 7.1
O=[N+]([O-])c1ccccc1NC(=S)N/N=C/c1ccc(O)c(O)c1	MsrA inhibitor 5.9 | MsrA conf 7.3
O=C(NCCNC(=O)c1ccc(F)cc1)c1ccc(F)cc1	none
N#Cc1nc(-c2cccs2)oc1N1CCOCC1	MsrA inhibitor 5.1 | MsrA conf inactive
CC(C)(C)S(=O)(=O)N1Cc2cc(CO)ccc2[C@H]1CCO	none (no result: proCasp3 act, bovine MsrA act, TbMetRS inhib, proCasp7 act)
C/C(=C\c1ccc2c(c1)OCO2)C(=O)c1c(C)cc(C)[nH]c1=O	MsrA inhibitor 5.5 | MsrA conf inactive
O=[N+]([O-])c1cc(/C=N/O)ccc1N1CCCC1	none
Cc1c(=O)n(OCc2ccccn2)c2ccccc2[n+]1[O-]	MsrA inhibitor 4.9 | MsrA conf inactive
COc1cc(/C=N/NC(=O)c2nc3ccccn3c2C)cc(OC)c1O	MsrA inhibitor 6.3 | MsrA conf 5.1
Cc1c(N=Nc2ccc(O)cc2)c(=O)n(-c2ccccc2)n1C	MsrA inhibitor 5.2 | MsrA conf inactive
COc1ccc(-c2[nH]ncc2CN2CCCC2c2nonc2C)c(F)c1 (centres undefined)	MsrA inhibitor 8.4 | MsrA conf inactive

Bioassay records deposited in PubChem by The Scripps Research Institute Molecular Screening Center.
